{"source": "ChEMBL document CHEMBL3580529", "about": "“Limonoids with Anti-HIV Activity from Cipadessa cinerascens” (J Nat Prod, 2015)", "key": {"[1]": {"system": "Human immunodeficiency virus 1", "experiment": "Antiviral activity against HIV1 NL4-3 infected in human MT4 cells assessed as inhibition of virus-induced cytopathic effect incubated for 3 to 4 days by MTT assay", "format": "functional, organism-based", "settings": "Human immunodeficiency virus 1, NL4-3, MT4", "outline": "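MT-4 cells seeded with serial compound dilutions, then infected with HIV-1 NL4-3 at final MOI 0.03; 37 °C, 5% CO2, humidified, 3 or 4 days. MTT (5 mg/mL in PBS) added for 3 h, cells lysed in 10% Triton X-100/acidified 2-propanol, absorbance 570 nm. EC50 = concentration giving 50% protection against HIV-induced cytopathic effect.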"}, "[2]": {"experiment": "Selectivity index, ratio of CC50 against human MT4 cells to EC50 for HIV1 NL4-3 infected in human MT4 cells", "format": "toxicity, cell-based", "settings": "MT4 cells (CC50) and HIV1 NL4-3 infected MT4 cells (EC50)", "outline": "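SI calculated as CC50 (MT-4 cytotoxicity, MTT read-out) divided by EC50 (protection of MT-4 cells from HIV-1 NL4-3 cytopathic effect, MOI 0.03), both from parallel 3–4 day assays at 37 °C.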"}, "[3]": {"experiment": "Cytotoxicity against human MT4 cells assessed as reduction in cell viability incubated for 3 to 4 days by MTT assay", "format": "cell-based", "outline": "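Serially diluted compounds on MT-4 cells, 37 °C, 5% CO2, humidified, 3 or 4 days; viability by MTT (5 mg/mL in PBS, 3 h), formazan solubilized with 10% Triton X-100 in acidified 2-propanol, read at 570 nm. CC50 = concentration killing 50% of MT-4 cells.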"}}}
{"smiles": "C=C1[C@H]2C(=O)[C@@]3(C)[C@@H](O[C@@]14CC(=O)O[C@@H](c1ccoc1)[C@]4(C)[C@H]2O)[C@@H](OC(C)=O)[C@@H](OC(C)=O)C(C)(C)[C@@H]3CC(=O)OC", "values": [{"measurement": "EC50", "setting": "[1]", "value": "> 100", "unit": "µM"}]}
{"smiles": "C=C1[C@H]2C(=O)[C@@]3(C)[C@@H](O[C@@]14CC(=O)O[C@@H](c1ccoc1)[C@]4(C)[C@H]2O)[C@@H](O)[C@@H](OC(C)=O)C(C)(C)[C@@H]3CC(=O)OC", "values": [{"measurement": "EC50", "setting": "[1]", "value": 5.5, "unit": "µM"}, {"measurement": "selectivity ratio", "setting": "[2]", "value": "> 7.2"}, {"measurement": "CC50", "setting": "[3]", "value": "> 40", "unit": "µM"}]}
{"smiles": "C=C1[C@H]2C(=O)[C@@]3(C)[C@@H](O[C@@]14CC(=O)O[C@@H](c1ccoc1)[C@]4(C)[C@H]2OC(C)=O)[C@@H](O)[C@@H](OC(C)=O)C(C)(C)[C@@H]3CC(=O)OC", "values": [{"measurement": "EC50", "setting": "[1]", "value": "> 100", "unit": "µM"}]}
{"smiles": "C=C1[C@@H]2C[C@@]3(C)[C@H](c4ccoc4)OC(=O)C[C@]13O[C@H]1C[C@@H](O)C(C)(C)[C@H](CC(=O)OC)[C@@]1(C)C2=O", "values": [{"measurement": "EC50", "setting": "[1]", "value": "> 100", "unit": "µM"}]}
{"smiles": "C=C1[C@@H]2C[C@@]3(C)[C@H](C4=C[C@@H](O)OC4=O)OC(=O)C[C@]13O[C@H]1C[C@@H](OC(C)=O)C(C)(C)[C@H](CC(=O)OC)[C@@]1(C)C2=O", "values": [{"measurement": "EC50", "setting": "[1]", "value": "> 100", "unit": "µM"}]}
{"smiles": "C=C1[C@H]2C(=O)[C@@]3(C)[C@@H](O[C@@]14CC(=O)O[C@@H](C1=C[C@@H](O)OC1=O)[C@]4(C)[C@H]2OC(C)=O)[C@@H](OC(C)=O)[C@@H](OC(C)=O)C(C)(C)[C@@H]3CC(=O)OC", "values": [{"measurement": "EC50", "setting": "[1]", "value": "> 100", "unit": "µM"}]}
{"smiles": "C=C1[C@H]2C(=O)[C@@]3(C)[C@@H](O[C@@]14CC(=O)O[C@@H](C1=C[C@@H](O)OC1=O)[C@]4(C)[C@H]2OC(C)=O)[C@@H](OC(C)=O)CC(C)(C)[C@@H]3CC(=O)OC", "values": [{"measurement": "EC50", "setting": "[1]", "value": "> 100", "unit": "µM"}]}
{"smiles": "COC(=O)C[C@H]1C(C)(C)[C@H](OC(C)=O)[C@H](OC(C)=O)[C@@H]2O[C@]34CC(=O)O[C@@H](c5ccoc5)[C@]3(C)[C@@H](O)[C@@H](C(=O)[C@@H]4C)[C@@]21C", "values": [{"measurement": "EC50", "setting": "[1]", "value": "> 100", "unit": "µM"}]}
{"smiles": "COC(=O)C[C@H]1C(C)(C)[C@H](OC(C)=O)C[C@@H]2O[C@]34CC(=O)O[C@@H](c5ccoc5)[C@]3(C)[C@@H](O)[C@@H](C(=O)[C@@H]4C)[C@@]21C", "values": [{"measurement": "EC50", "setting": "[1]", "value": "> 100", "unit": "µM"}]}
{"smiles": "COC(=O)C[C@H]1C(C)(C)[C@H](OC(C)=O)[C@H](O)[C@@H]2O[C@]34CC(=O)O[C@@H](c5ccoc5)[C@]3(C)[C@@H](O)[C@@H](C(=O)[C@@H]4C)[C@@]21C", "values": [{"measurement": "EC50", "setting": "[1]", "value": "> 100", "unit": "µM"}]}
{"smiles": "COC(=O)C[C@H]1C(C)(C)[C@H](OC(C)=O)[C@H](OC(C)=O)[C@@H]2O[C@]34CC(=O)O[C@@H](c5ccoc5)[C@]3(C)[C@@H](O)[C@@H](C(=O)[C@]4(C)O)[C@@]21C", "values": [{"measurement": "EC50", "setting": "[1]", "value": "> 100", "unit": "µM"}]}
{"smiles": "COC(=O)C[C@H]1C(C)(C)[C@H](OC(C)=O)[C@H](OC(C)=O)[C@@H]2O[C@]34CC(=O)O[C@@H](c5ccoc5)[C@]3(C)[C@@H](O)[C@@H](C(=O)[C@@]4(C)O)[C@@]21C", "values": [{"measurement": "EC50", "setting": "[1]", "value": "> 100", "unit": "µM"}]}
{"smiles": "COC(=O)C[C@H]1C(C)(C)[C@H](OC(C)=O)[C@H](O)[C@@H]2OC3=C(C)C4=CC(=O)O[C@@H](c5ccoc5)[C@]4(C)[C@@H](O)[C@@H]3[C@@]21C", "values": [{"measurement": "EC50", "setting": "[1]", "value": "> 100", "unit": "µM"}]}
{"smiles": "COC(=O)C[C@H]1C(C)(C)[C@H](O)[C@H](O)[C@@H]2OC3=C(C)C4=CC(=O)O[C@@H](c5ccoc5)[C@]4(C)[C@@H](O)[C@@H]3[C@@]21C", "values": [{"measurement": "EC50", "setting": "[1]", "value": "> 100", "unit": "µM"}]}
{"smiles": "COC(=O)C[C@H]1C(C)(C)[C@H](O)[C@H](O)[C@@H]2OC3=C(C)C4=CC(=O)O[C@@H](c5ccoc5)[C@]4(C)C[C@@H]3[C@@]21C", "values": [{"measurement": "EC50", "setting": "[1]", "value": "> 100", "unit": "µM"}]}
{"smiles": "CCC(C)C(O)C(=O)O[C@H]1[C@H](OC=O)[C@H]([C@@]2(C)[C@@H](OC(C)=O)CC(=O)O[C@](C)(COC(C)=O)[C@@H]2CC(=O)OC)C(COC)=C2[C@H](O)C[C@@H](c3ccoc3)[C@@]21C", "note": "(some centres not stated)", "values": [{"measurement": "EC50", "setting": "[1]", "value": 6.1, "unit": "µM"}, {"measurement": "selectivity ratio", "setting": "[2]", "value": "> 6.5"}, {"measurement": "CC50", "setting": "[3]", "value": "> 40", "unit": "µM"}]}
{"smiles": "Cc1ccnc2c1NC(=O)c1cccnc1N2C1CC1", "note": "[NEVIRAPINE]", "values": [{"measurement": "EC50", "setting": "[1]", "value": 0.1, "unit": "µM"}, {"measurement": "selectivity ratio", "setting": "[2]", "value": "> 833"}]}
